Fewer inactive variants are shown than the library holds.
B1: tRNA (parent)
chain: GUUCCGUUGGCGUAAUGGUAACGCGUCUCCCUCCUAAGGAGAAGACUGCGGGUUCGAGUCCCGUACGGAACG

Variants of: B1
Assay: yeast fitness relative to wild type (ratio to wild type); higher = fitter; tRNA-Arg(CCU), competitive growth, 37 C, YPD
In short: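 Variants of the tRNA-Arg(CCU) gene were chemically synthesised with a 3% per-site mutation rate across 69 sites and placed at the native genomic locus in Saccharomyces cerevisiae. Six parallel replicates of the pooled strains were competed in YPD at 37°C for 24 hours, and gene amplicons from the start and end populations were read by 100-nucleotide paired-end sequencing. Darwinian fitness relative to wild type was derived from changes in genotype frequencies. Genotypes required ≥ 100 starting reads, and estimates < 0.5 were set to 0.5.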

Variant | yeast fitness
C4G U8C G25A A42U A69C | ≤ 0.5
C4G C24U C33G G48A C49U | ≤ 0.5
C4G A65G | 1.02
C4G A65U | 0.793
C4G G17A C34A A43G G68A | ≤ 0.5
C4G C11A U35A A45G C49U U59G G67U | ≤ 0.5
C4G C24U A40U A42C A45U | ≤ 0.5
C4G C22G C24U C29U C30G | ≤ 0.5
C4G G6C G25A C29A C31A C33G | 0.59
C4G C62A G67C | ≤ 0.5
C4G C5U C31G G41A A43C G51C | 0.606
C4G C24U A40G | ≤ 0.5
C4G C55U C61A | ≤ 0.5
C4G U19A A21G G52C C55G | ≤ 0.5
C4G C61G A65C | ≤ 0.5
C4G G63A | 0.813
C4G U7G G63C | 0.521
C4G A57U U59C G67A | ≤ 0.5
C4G G12A C27A C31A G52A G58C A70G | ≤ 0.5
C4G C33G A65U | 0.605
C4G U13A G68C | 0.541

Variant | yeast fitness
C4G C33U A37U G38A A42C | ≤ 0.5
C4G C5U | 0.751
C4G U7G A43C | 0.687
C4G C24A C46U | 0.608
C4G C34U G41A | ≤ 0.5
C4G C11A U19C G23C U47C | 0.663
C4G C5G C29A C34U A42U G50C | 0.531
C4G G6C C34G A42G G63C | ≤ 0.5
C4G C5U A40G | 0.526
C4G U16A A36C A57C C61A U64C | ≤ 0.5
C4G U19G A69U | ≤ 0.5
C4G G17C C33G U47A | 0.689
C4G U7C A45U G48C | ≤ 0.5
C4G C30A C49G A65C | ≤ 0.5
C4G G12C C33G G44C | ≤ 0.5
C4G A21G A45U C49U U64C C66U | ≤ 0.5
C4G U16A A36C | 0.579
C4G C5G G10A G18A G44C C61A C62U C66U | ≤ 0.5
C4G C29G C49U C60G | ≤ 0.5
C4G C5G C29U G39C | ≤ 0.5
C4G G6A C30A C34U C46U | ≤ 0.5

Variant | yeast fitness
C4G C11G G41C U59G A70G | ≤ 0.5
C4G G17A A69C | 0.525
C4G U8C C22G A42C C49U A57C | 0.676
C4G G67A | 0.913
C4G G67C | 0.883
C4G G25A A45G | ≤ 0.5
C4G G10C G12A A36C U54G C60U A70G | 0.615
C4G G6A U47A | 0.61
C4G G6A U47G | ≤ 0.5
C4G U8C C24G U32G | ≤ 0.5
C4G U8A G12A G48A A69C | 0.573
C4G C30U A42U G50C C62A | 0.511
C4G C24A C34A U47C | ≤ 0.5
C4G C5A A21C U54A A65U A69C | ≤ 0.5
C4G U13A A21C A43U A45G | 0.559
C4G C5G A14G A43G | ≤ 0.5
C4G G9A A70C | 1.09
C4G C11G U26A | ≤ 0.5
C4G G6A G23A A43G G48C | ≤ 0.5
C4G C34G | 0.574
C4G C34U | 0.624

Variant | yeast fitness
C4G C62U | 0.869
C4G G56C A70G | ≤ 0.5
C4G C11U A69U | 0.539
C4G C33U | 0.708
C4G C11U C29G G63C C66U | ≤ 0.5
C4G C31A | 0.817
C4G G18C A42U C46G | ≤ 0.5
C4G A36U C46U | 0.59
C4G G9C C27A A36G C46A C55U A65C | ≤ 0.5
C4G G10C G12C A21C G48C A57G G68C | 0.519
C4G A21U G41C U53C A65C | 0.535
C4G A57G C61U | 0.629
C4G C29G C66U | 0.588
C4G C5G A43G G63A | ≤ 0.5
C4G G18A A45C | ≤ 0.5
C4G G17C A43C G51A | ≤ 0.5
C4G G17A A43U C60A | ≤ 0.5
C4G C5G C11A G38A G67A | ≤ 0.5
C4G U8C C60U G63C G68A | ≤ 0.5
C4G C24U U32C C49A A57U C66U G68C | ≤ 0.5
